The source of these data is ChEMBL document CHEMBL2331408, “Discovery and structure-activity relationships of pyrrolone antimalarials” (J Med Chem, 2013).

Series [1] is described as follows: Drug metabolism in mouse liver microsomes assessed as mono-oxygenation at 1 uM by LC/MS analysis. The format is ADME, Microsome. On the technique in general: Microsomes from liver hold many membrane-bound enzymes, among them those of drug oxidation.
Series [2] concerns Liver. Description: Intrinsic clearance in mouse liver microsomes at 1 uM by LC/MS analysis. In kind it is ADME, Microsome. The settings on record: microsomes, 1 µM. The method in brief: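 Mouse hepatic microsomes; in vitro intrinsic clearance from compound degradation during incubation, expressed as μL/min/mg.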
The nature of series [3]: Drug metabolism in mouse liver microsomes assessed as bis-oxygenation at 1 uM by LC/MS analysis. In kind it is ADME, Microsome.
Series [4] can be described thus: Drug metabolism in mouse liver microsomes assessed as glucuronide metabolite formation at 1 uM by LC/MS analysis. In kind it is ADME, Microsome.
A short description of series [5]: Partition coefficient, log D of the compound at pH 7.4 by HPLC analysis. In kind it is physicochemical. The settings on record: octanol/water. A digest of the protocol: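 LogD at pH 7.4 measured with a chromatographic gLogD technique.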
The nature of series [6]: Drug metabolism in mouse liver microsomes assessed as O-demethylation at 1 uM by LC/MS analysis. The format is ADME, Microsome.
Series [7] is described as follows: Apparent terminal half life in Sprague-Dawley rat at 1 mg/kg, iv. The format is ADME, organism-based. Also on record: dose 1 mg/kg, route intravenous. The conditions noted are these: in vivo, read-out: betat1/2(app) (converted). A digest of the protocol: (§1)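 Male Sprague–Dawley rats, single iv dose as solution in aqueous vehicle with 40% (v/v) propylene glycol; serial plasma concentrations, profiles averaged from n = 2 rats; urine collected for unchanged drug. Half-life, steady-state volume of distribution and plasma clearance taken from plasma concentration–time profiles.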

Series [8] is described as follows: Volume of distribution at steady state in Sprague-Dawley rat at 1 mg/kg, iv. Also on record: dose 1 mg/kg, route intravenous. The conditions noted are these: in vivo, read-out: Vdss. In kind it is ADME, organism-based. A digest of the protocol:
as §1

For series [9], the system named is Liver microsomes. Description: Drug metabolism in rat liver microsomes at 1 uM by LC/MS analysis. The format is ADME, Microsome.
Series [10] in a line: Cmax in Sprague-Dawley rat at 19 mg/kg, po. The format is ADME, organism-based. Also on record: dose 19 mg/kg, route oral. The conditions noted are these: in vivo.
The nature of series [11]: Plasma clearance in Sprague-Dawley rat at 1 mg/kg, iv. The format is ADME, organism-based. Also noted: dose 1 mg/kg, route intravenous. The method in brief:
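Male Sprague–Dawley rats given a nominal 1 mg/kg iv dose as a solution in aqueous vehicle containing 40% (v/v) propylene glycol. Plasma concentration–time profiles were measured, with each profile the average of n = 2 rats. Plasma clearance was derived from the iv profile.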

The subject of series [12] is Liver microsomes. The series can be described thus: Intrinsic clearance in rat liver microsomes at 1 uM by LC/MS analysis. The format is ADME, Microsome.
Series [13] relates to Liver microsomes. Description: Intrinsic clearance in human liver microsomes at 1 uM by LC/MS analysis. In kind it is ADME, Microsome.
Series [14] concerns Rattus norvegicus. The series can be described thus: Oral bioavailability in Sprague-Dawley rat at 19 mg/kg. In kind it is ADME, organism-based. The conditions noted are these: in vivo.
Series [15] in a line: Drug metabolism in mouse liver microsomes at 1 uM by LC/MS analysis. The format is ADME, Microsome.
Series [16] deals with Liver microsomes. Description: Drug metabolism in human liver microsomes at 1 uM by LC/MS analysis. The format is ADME, Microsome.
In series [17] the test system is Liver. The series can be described thus: Half life in mouse liver microsomes. The format is ADME, Microsome.
Series [18] relates to Liver microsomes. The series can be described thus: Half life in rat liver microsomes. In kind it is ADME, Microsome.
Series [19] deals with Liver microsomes. The series can be described thus: Half life in human liver microsomes. In kind it is ADME, Microsome.
Series [20] can be described thus: in vivo. The settings on record: Sprague-Dawley, rat, po, 19 mg/kg.
Series [21] is described as follows: in vivo. The conditions noted are these: Sprague-Dawley, rat, po, 20 mg/kg.
Series [22] in a line: Drug degradation assessed as reactivity with reduced glutathione ethyl ester. In kind it is physicochemical.
Series [23] can be described thus: Cmax in Sprague-Dawley rat at 20 mg/kg, po. In kind it is ADME, organism-based. The settings on record: in vivo. Also noted: dose 20 mg/kg, route oral.
A short description of series [24]: Drug excretion in Sprague-Dawley rat urine at 19 mg/kg, ip. The format is ADME, organism-based. Also on record: dose 19 mg/kg, route intraperitoneal. The settings on record: read-out: Drug excretion. A digest of the protocol: (§2)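 Male Sprague–Dawley rats, nominal 20 mg/kg (19 mg/kg actual ip), given po as an aqueous HPMC suspension or ip as a suspension in aqueous vehicle with 10% DMSO; percentage of the dose excreted unchanged in urine was measured; n = 2 rats per profile.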

Series [25] can be described thus: Plasma clearance in Sprague-Dawley rat at […], iv. Also on record: dose 4.5 mg/kg, route intravenous. The format is ADME, organism-based.
A short description of series [26]: Drug excretion in Sprague-Dawley rat urine at 20 mg/kg, po. The format is ADME, organism-based. Also noted: dose 20 mg/kg, route oral. The settings on record: read-out: Drug excretion. The method in brief:
as §2

Series [27] can be described thus: Drug excretion in iv dosed rat urine assessed as glutathione adduct level. The format is ADME, organism-based. The settings on record: in vivo.
Series [28] concerns Rattus norvegicus. The series can be described thus: Oral bioavailability in Sprague-Dawley rat at 20 mg/kg. In kind it is ADME, organism-based. The conditions noted are these: in vivo.
Series [29] in a line: in vivo. The settings on record: Sprague-Dawley, rat, ip, 19 mg/kg.
Series [30] relates to Rattus norvegicus. The series can be described thus: Bioavailability in Sprague-Dawley rat at 19 mg/kg, ip. In kind it is ADME, organism-based. The conditions noted are these: in vivo.
The nature of series [31]: Volume of distribution at steady state in Sprague-Dawley rat at […], iv. The conditions noted are these: in vivo, read-out: Vdss. Also noted: dose 4.5 mg/kg, route intravenous. In kind it is ADME, organism-based.
Series [32] in a line: Drug excretion in Sprague-Dawley rat urine at […], iv. In kind it is ADME, organism-based. Also on record: dose 4.5 mg/kg, route intravenous. The conditions noted are these: read-out: Drug excretion.
The test system of series [33] is Liver microsomes. Description: Drug metabolism in rat liver microsomes assessed as mono-oxygenation at 1 uM by LC/MS analysis. In kind it is ADME, Microsome.
A short description of series [34]: Apparent terminal half life in Sprague-Dawley rat at […], iv. In kind it is ADME, organism-based. Also noted: dose 4.5 mg/kg, route intravenous. The settings on record: in vivo, read-out: betat1/2(app) (converted).
Series [35] in a line: Cmax in Sprague-Dawley rat at 19 mg/kg, ip. In kind it is ADME, organism-based. The conditions noted are these: in vivo. Also on record: dose 19 mg/kg, route intraperitoneal.
Series [36] in a line: Apparent terminal half life in Sprague-Dawley rat at 20 mg/kg, po. In kind it is ADME, organism-based. Also noted: dose 20 mg/kg, route oral. The conditions noted are these: in vivo, read-out: betat1/2(app) (converted).
The nature of series [37]: Apparent terminal half life in Sprague-Dawley rat at 19 mg/kg, ip. In kind it is ADME, organism-based. Also on record: dose 19 mg/kg, route intraperitoneal. The settings on record: in vivo, read-out: betat1/2(app) (converted).

On to `CCOC(=O)C1=C(C)N/C(=C/c2ccn(-c3ccc(C(F)(F)F)cc3)c2)C1=O`, for which the Drug metabolism entry in series [1] is reported as “Active”. Further, the “Microsomal intrinsic clearance (CLint)” value in [2] was 140 µL/min/mg.

On to `CCOC(=O)C1=C(C)N/C(=C/c2cc(CC)n(-c3ccccc3C(F)(F)F)c2CC)C1=O`, for which, in series [1], the Drug metabolism result is given as “Active”. Moreover, the “Microsomal intrinsic clearance (CLint)” value in series [2] came to 140 µL/min/mg.

`CC1=C(C(=O)OC(C)(C)C)C(=O)/C(=C\c2cc(C)n(-c3ccccc3C(F)(F)F)c2C)N1`: the Drug metabolism entry in [3] and in [1] was “Active” throughout. In [2], the “Microsomal intrinsic clearance (CLint)” value is 86 µL/min/mg.

`CC1=C(C(=O)OCc2ccccc2)C(=O)/C(=C\c2cc(C)n(-c3ccccc3C(F)(F)F)c2C)N1`: the “Microsomal intrinsic clearance (CLint)” value in [2] came out at 560 µL/min/mg.

Usually logD stands for lipophilicity at a set pH, counting ionised and neutral species. High values mean a more lipophilic compound, low ones a more hydrophilic compound. Turning to `CC1=C(C(=O)O)C(=O)/C(=C\c2cc(C)n(-c3ccccc3C(F)(F)F)c2C)N1`, the Drug metabolism result in [4] is given as “Active”. Also, in series [5], the logD was 5.8. In addition, in [2], the “Microsomal intrinsic clearance (CLint)” value is 22 µL/min/mg.

For `CC1=CC(=O)/C(=C\c2cc(C)n(-c3ccccc3C(F)(F)F)c2C)N1`, the “Microsomal intrinsic clearance (CLint)” value in [2] is 23 µL/min/mg.

Regarding `CC1=C(C(N)=O)C(=O)/C(=C\c2cc(C)n(-c3ccccc3C(F)(F)F)c2C)N1`, the Drug metabolism result in series [1] is “Active”.

Regarding `CCOC(=O)C1=C(C)N/C(=C/c2cc(C)n(-c3ccc(Cl)cc3)c2C)C1=O`, the logD in series [5] is 3.4. Further, in series [2], the “Microsomal intrinsic clearance (CLint)” value was found to be 72 µL/min/mg.

As for `CCOC(=O)C1=C(C)N/C(=C/c2cc(C)n(-c3ccc(Br)cc3)c2C)C1=O`, the logD in series [5] amounted to 3.4. In addition, the “Microsomal intrinsic clearance (CLint)” value in [2] was found to be 62 µL/min/mg.

Molecule `CCOC(=O)C1=C(C)N/C(=C/c2cc(C)n(-c3ccc(OC)cc3)c2C)C1=O` showed a logD in series [5] of 3. The Drug metabolism entry in series [1] is recorded as “Active”. In addition, the “Microsomal intrinsic clearance (CLint)” value in [2] worked out at 54 µL/min/mg.

For the molecule `CCOC(=O)C1=C(C)N/C(=C/c2cc(C)n(-c3ccc(N(C)C)cc3)c2C)C1=O`, in series [5], the log distribution coefficient (logD) came to 3.4. The Drug metabolism result in series [6] is reported as “Active”. The “Microsomal intrinsic clearance (CLint)” value in series [2] turned out to be 56 µL/min/mg.

In general, Cmax refers to the peak of the concentration-time curve. What is called clearance is the rate of elimination divided by the concentration. High values mean a high capacity for elimination, low ones a low capacity for elimination. By Tmax is commonly meant the time from dosing to the highest level. With `CCOC(=O)C1=C(C)N/C(=C/c2cc(C)n(-c3ccc(C(F)(F)F)cc3)c2C)C1=O`, the half-life in series [7] was 87 h. Also, in [8], the Vd was 19 L/kg. Further, the Drug metabolism result in series [9], in series [15] and in series [16] was “Not Active” in each case. This molecule also returned a logD in series [5] of 3.4. The molecule also gave a Cmax in [10] of 190 nM. For the same molecule, the clearance in series [11] amounted to 22 mL/min/kg. Besides, the results for the CLH in series [12] and in series [13] were 31 µL/min/mg and 49 µL/min/mg, respectively. In series [14], this molecule had an F of 4%. Besides, the t1/2 was 0.548 h in [17], 0.933 h in series [18] and 0.583 h in series [19]. Besides, the “Microsomal intrinsic clearance (CLint)” value in series [2] turned out to be 53 µL/min/mg. The Tmax in [20] was 1.67 h.

For `CCOC(=O)C1=C(C)N/C(=C/c2cc(C)n(-c3cccc(C(F)(F)F)c3)c2C)C1=O`, in series [5], the pH-dependent lipophilicity (logD) was found to be 3.4. Moreover, in series [2], the “Microsomal intrinsic clearance (CLint)” value was determined as 97 µL/min/mg.

With `CCOC(=O)C1=C(C)N/C(=C/c2cc(C)n(-c3ccc(F)cc3F)c2C)C1=O`, in [5], the logD was determined as 3. Also, the Drug metabolism entry in series [1] was “Active”. In addition, the “Microsomal intrinsic clearance (CLint)” value in [2] was 77 µL/min/mg.

`CCOC(=O)C1=C(C)N/C(=C/c2cc(C)n(-c3ccccc3C(F)(F)F)c2C)C1=O`: the results for the Tmax in series [21] and in series [29] were […] and 0.25 h, respectively. Besides, the Stability entry in series [22] was “Stable”. In addition, the values for the peak concentration (Cmax) in series [23] and in series [35] were […] and […], respectively. The dose excreted was 0.01% in series [24], […] in series [26] and […] in series [32]. Also, the logD in series [5] amounted to […]. In series [25], this molecule showed a clearance of […]. Also, the CLH in series [12] was determined as […]; in series [13] it was […]. Besides, the Drug excretion entry in series [27] was “Not Active”. The results for the F in [28] and in [30] were 6% and 45.7%, respectively. In addition, the Drug metabolism result in series [1] is “Active”; in series [15] it was “Not Active”; in series [16] it was “Not Active”; in [33], “Active”. In series [31], the Vd is […]. Also, the t1/2 amounted to […] in series [17], […] in [18] and […] in series [19]. The values for the half-life in series [34], in [36] and in series [37] were […], […] and […], respectively.
